Assay results from ChEMBL document CHEMBL1157043, “An eco-friendly synthesis and antimicrobial activities of dihydro-2H-benzo- and naphtho-1,3-oxazine derivatives” (Eur J Med Chem, 2010).
In brackets after ≈: the same amount, converted by molar mass.

Assays:
Candida albicans = test: Antimicrobial activity against Candida albicans after 24 hrs; assay type: functional
In short: (§1)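 Broth microdilution per NCCLS guidelines in MOPS-buffered RPMI 1640. Starting inoculum was 1-5 × 10^3 cfu/mL, and plates were incubated at 35 °C. MIC was read spectrophotometrically at 492 nm after 24–48 h for yeasts and 72–96 h for mycelial fungi.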

Cryptococcus neoformans = test: Antimicrobial activity against Cryptococcus neoformans after 24 hrs; assay type: functional; in short: as §1
Sporothrix schenckii = test: Antimicrobial activity against Sporothrix schenckii after 24 hrs; assay type: functional; in short: as §1
[1] = tested on: Trichophyton mentagrophytes; test: Antimicrobial activity against Trichophyton mentagrophytes after 24 hrs; assay type: functional
Aspergillus fumigatus [2] = test: Antimicrobial activity against Aspergillus fumigatus after 24 hrs; assay type: functional
Candida parapsilosis = test: Antimicrobial activity against Candida parapsilosis ATCC 22019 after 24 hrs; assay type: functional; details: Lodderomyces parapsilosis, ATCC 22019, 24 h; in short: as §1
Klebsiella pneumoniae = test: Antimicrobial activity against Klebsiella pneumoniae after 24 hrs; assay type: functional
In short: (§2)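 NCCLS microdilution in Mueller Hinton broth. Strains were grown 24 h on nutrient agar at 37 °C, suspended at about 1.0–2.0 × 10^7 cells/mL (McFarland-matched) in saline with 0.05% Tween 20, then diluted 100 µL into 10 mL medium. Compounds were taken from a 1 mg/mL DMSO stock as twofold dilutions, top final 50 µg/mL. Incubation was 35 °C in a moist, dark chamber, and MIC was read spectrophotometrically at 24 h.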

Escherichia coli = test: Antimicrobial activity against Escherichia coli after 24 hrs; assay type: functional; in short: as §2
Pseudomonas aeruginosa = test: Antimicrobial activity against Pseudomonas aeruginosa after 24 hrs; assay type: functional; in short: as §2
Staphylococcus aureus = test: Antimicrobial activity against Staphylococcus aureus after 24 hrs; assay type: functional; in short: as §2
L929 [3] = test: Cytotoxicity against mouse L929 cells at 6.25 ug/ml after 24 hrs by MTT assay; assay type: cell-based; details: l929, 24 h
In short: (§3)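 L929 mouse fibroblasts were grown in RPMI 1640 with 10% FBS at 37 °C under 5% CO2 and seeded at 1.0 × 10^5 cells/mL. At 80% confluence the medium was switched to serum-free RPMI, and cells were exposed 24 h to 0.09–25 µg/mL in twofold steps. After PBS washes, cells got 0.5 mg/mL MTT for 4 h at 37 °C, then DMSO for 30 min at room temperature. Viability was calculated as (A570−A630) relative to untreated cells.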

L929 [4] = test: Cytotoxicity against mouse L929 cells assessed as change in morphology at 6.25 ug/ml after 24 hrs […]; assay type: cell-based; details: l929, 24 h
In short: (§4)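 L929 fibroblasts (serum-free RPMI, 37 °C, 5% CO2) were exposed to compound for 24 h, then fixed and stained with Giemsa for 30 min at 37 °C. Excess stain was washed off with PBS, plates were air-dried, and cell morphology was examined under a phase contrast microscope against untreated controls.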

[5] = Cytotoxicity against mouse L929 cells assessed as viability at 12.5 to 25 ug/ml after 24 hrs by MTT assay; assay type: cell-based; details: read-out: Activity; in short: as §3
L929 [6] = test: Cytotoxicity against mouse L929 cells assessed as change in cellular morphology at 12.5 to 25 ug/ml after 24 hrs […]; assay type: cell-based; details: l929, 24 h; in short: as §4
Aspergillus fumigatus [7] = test: Antimicrobial activity against Aspergillus fumigatus after 72 to 96 hrs
[8] = tested on: Trichophyton mentagrophytes; test: Antimicrobial activity against Trichophyton mentagrophytes after 72 to 96 hrs

Structure (SMILES) | MIC (Candida albicans) [µg/mL] | MIC (Cryptococcus neoformans) [µg/mL] | MIC (Sporothrix schenckii) [µg/mL] | MIC [1] [µg/mL] | MIC (Aspergillus fumigatus [2]) [µg/mL] | MIC (Candida parapsilosis) [µg/mL] | MIC (Klebsiella pneumoniae) [µg/mL] | MIC (Escherichia coli) [µg/mL] | MIC (Pseudomonas aeruginosa) [µg/mL] | MIC (Staphylococcus aureus) [µg/mL] | Activity (L929 [3]) | Activity (L929 [4]) | viability at 24 h [5] [%] | Activity (L929 [6]) | MIC (Aspergillus fumigatus [7]) [µg/mL] | MIC [8] [µg/mL]
Cc1ccc2c(c1)CN(c1ccc(F)cc1)CO2 | > 50 | 50 (≈ 206 µM) | 25 (≈ 103 µM) | 25 (≈ 103 µM) | > 50 | > 50 | 50 (≈ 206 µM) | 50 (≈ 206 µM) | 50 (≈ 206 µM) | 50 (≈ 206 µM) |  |  |  |  |  | 
Clc1ccccc1N1COc2c(Cl)ccc(Cl)c2C1 | > 50 | 50 (≈ 159 µM) | 12.5 (≈ 39.7 µM) |  |  | 50 (≈ 159 µM) | 6.25 (≈ 19.9 µM) | > 50 | 50 (≈ 159 µM) | 12.5 (≈ 39.7 µM) | Non-toxic | Non-toxic | > 90 | Toxic | 50 (≈ 159 µM) | 12.5 (≈ 39.7 µM)
Clc1ccc2c(c1)CN(c1ccccc1Cl)CO2 | 12.5 (≈ 44.6 µM) | 12.5 (≈ 44.6 µM) | 6.25 (≈ 22.3 µM) |  |  | 25 (≈ 89.2 µM) | > 50 | > 50 | > 50 | 6.25 (≈ 22.3 µM) | Non-toxic | Non-toxic | > 90 | Toxic | 25 (≈ 89.2 µM) | 3.12 (≈ 11.1 µM)
Clc1ccc2c(c1)CN(CCN1COc3ccc(Cl)cc3C1)CO2 | 12.5 (≈ 34.2 µM) | 12.5 (≈ 34.2 µM) | 6.25 (≈ 17.1 µM) |  |  | 25 (≈ 68.4 µM) | > 50 | > 50 | > 50 | 12.5 (≈ 34.2 µM) | Non-toxic | Non-toxic | > 90 | Toxic | 50 (≈ 137 µM) | 3.12 (≈ 8.54 µM)
Clc1cc(Cl)c2c(c1)CN(CCN1COc3c(Cl)cc(Cl)cc3C1)CO2 | 50 (≈ 115 µM) | 25 (≈ 57.6 µM) | > 50 |  |  | 50 (≈ 115 µM) | 1.56 (≈ 3.59 µM) | > 50 | > 50 | 0.39 (≈ 0.898 µM) | Non-toxic | Non-toxic | > 90 | Toxic | 50 (≈ 115 µM) | 25 (≈ 57.6 µM)
Cc1ccc2c(c1)CN(c1ccc(Cl)cc1)CO2 | 50 (≈ 193 µM) | 25 (≈ 96.3 µM) | 12.5 (≈ 48.1 µM) | 12.5 (≈ 48.1 µM) | 25 (≈ 96.3 µM) | 50 (≈ 193 µM) | 25 (≈ 96.3 µM) | > 50 | 50 (≈ 193 µM) | 25 (≈ 96.3 µM) |  |  |  |  |  | 
Brc1ccc(N2COc3ccc4ccccc4c3C2)cc1 | > 50 | 50 (≈ 147 µM) | 50 (≈ 147 µM) |  |  | > 50 | > 50 | > 50 | 50 (≈ 147 µM) | > 50 |  |  |  |  | > 50 | 50 (≈ 147 µM)
